The values below come from PubChem BioAssay AID617 (SRMLSC, 2007).

SMILES strings stand for the structures.

The test relates to E. coli BW25113 ΔtolC growth inhibition, OD615. Nature of the test: E. coli ΔtolC antibacterial growth inhibition – strain BW25113 ΔtolC::kan, dose response (AID 617). The method, boiled down: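 Test system: E. coli BW25113 ΔtolC::kan bacteria | Amount: 1:1000 diluted subculture inoculum | Medium: LB plus kanamycin | Timing: 20 h exposure at 37 °C | Signal: Absorbance at 615 nm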
Take `CCCCCn1c(N2CCC(Cc3ccccc3)CC2)nc2c1c(=O)[nH]c(=O)n2C`: the IC50 (commonly the concentration that inhibits the measured activity by half) is 6.18 µM.
The result for `Cc1ccc(Cn2ccc(NC(=O)c3cc(CC(C)C)on3)n2)cc1` reads 8.54 µM.
The result for `Cc1oc(C(C)(C)C)cc1C(=O)Nc1ccc2c(c1)OCCO2` reads 18.9 µM; that for `CC1Cc2cc(-c3csc(NC(=O)Cc4cccs4)n3)ccc2N1S(C)(=O)=O` (stereo not given), 15.3 µM.
On to `O=S(=O)(Nc1nc2ccccc2nc1N1CCN(c2ccccn2)CC1)c1ccc(Cl)cc1`, for which the IC50 was 3.16 µM.
In the case of `COc1ccc(-c2cc3nc4c(c(N5CCC6(CC5)OCCO6)n3n2)CCCC4)cc1` it was 28.8 µM.
Take `O=C(O)c1cc(Cl)c2ccccc2c1O`: the IC50 was 10.1 µM.
In the case of `Cc1cc2n(n1)C(c1ccc3c(c1)OCO3)Nc1c(C)cccc1-2` (stereo not given), the IC50 is 29.6 µM.
On to `O=c1n(Cc2ccc(Cl)cc2)c2sc3c(c2c2ncnn12)CCCC3`, for which the IC50 was 7.35 µM.
The result for `CCCc1nc2sc3ccccc3c(=O)c2c(=O)n1Cc1ccco1` reads 5.73 µM.
On to `COc1ccc(-c2n[nH]c(C(F)(F)F)c2-c2cc3ccccc3o2)c(O)c1`, for which the IC50 is 1.99 µM.
With `CC1CCCCN1c1nc(-c2ccncc2)nc2ccccc12` (stereo not given), the IC50 is 12 µM.
In the case of `Cc1cccc(N=c2oc3cc(O)ccc3cc2C(N)=O)c1` it was 23 µM; in that of `CCOc1cc(/C=C(/C#N)c2ccc(F)cc2)ccc1OCc1ccc(C(=O)O)o1`, 4.4 µM; in that of `COc1ccc(OC)c(S(=O)(=O)N2CCN(c3c(C)cccc3C)CC2)c1`, 15.6 µM.
The result for `O=C(NC1CCCCC1)c1sc(=S)n2c1[nH]c(=O)c1ccccc12` reads 0.83 µM; that for `CCCn1c(=O)c(C(=O)Nc2nnc(C)s2)c(O)c2ccccc21`, 12 µM; that for `CCCc1ccc(OCc2ccc(C(=O)N3CCN(c4ccccn4)CC3)o2)c(OC)c1`, 7.15 µM.
As to `O=c1[nH]c2ccc(S(=O)(=O)N3CCN(c4ccccc4F)CC3)cc2s1`, the IC50 is 57 µM.
In the case of `Cc1csc(SCC(=O)Nc2nc(-c3ccccc3)cs2)n1` it was 14.1 µM; in that of `O=S(=O)(N1CCCCC1)n1c(Cc2ccccc2)nc2ccccc21`, 6.89 µM.
The result for `COc1ccccc1OCCSc1nnnn1-c1ccc(C)cc1` reads 18.9 µM; that for `C=CCOC(=O)C(C#N)c1nc2ccccc2nc1N1CCCC1` (stereo not given), 8.74 µM.
The result for `CCOC(=O)c1sc2nc(CC(=O)OC)nc(N3CCN(c4ccccn4)CC3)c2c1C` reads 25.1 µM; that for `CCCCCn1c(-c2ccco2)nc2nc3ccccc3nc21`, 84.8 µM; that for `Cc1cc(C(=O)CSc2nc3ccccc3o2)c(C)n1C1CC1`, 7.02 µM.
As to `Cc1[nH]n2c(=O)c3c(nc2c1-c1ccc(Cl)cc1)CCC3`, the IC50 was 4.09 µM.
In the case of `CO[C@@]1(NC(=O)Cc2cccs2)C(=O)N2C(C(=O)O)=C(COC(N)=O)CS[C@@H]21` it was 2 µM.
The result for `Cc1cccc(N2CCN(C(=O)Cc3c(C(=O)O)[nH]c4ccc(Cl)cc34)CC2)c1C` reads 7.52 µM; that for `CCN(CC)S(=O)(=O)c1ccc2[nH]cc(C(=O)NCCC3=CCCCC3)c(=O)c2c1`, 5.15 µM; that for `O=C1CC(c2ccco2)CC2=C1C1c3ccccc3C(=O)N1c1ccccc1N2` (stereo not given), 22.7 µM.
The result for `CCn1c(C(=O)NCCCc2ccccc2)cc2sccc21` reads 8.52 µM.
Regarding `CCc1cc2c(N3CCN(c4ccccc4)CC3)ncnc2s1`, the IC50 is 13.6 µM.
In the case of `OC(COc1ccc2ccccc2c1Br)Cn1ccnc1` (stereo not given) it was 7.54 µM.
In the case of `CCOC(=O)c1cnc(-n2nc(C)cc2C)nc1NCc1ccccc1` it was 0.68 µM; in that of `COc1ccc(-c2noc(Cc3ccc(Cl)cc3)n2)cc1OC`, 75 µM.
In the case of `CCN(c1ccccc1)S(=O)(=O)c1ccc(C(=O)Nc2nnc(COC)o2)cc1`, the IC50 is 3.23 µM.
Regarding `C=C(C)COc1ccc(-c2n[nH]c(C)c2Oc2ccccc2OC)c(O)c1`, the IC50 was 8.36 µM.
With `O=S(=O)(Nc1nc2ccccc2nc1NCc1ccco1)c1ccc(Cl)cc1`, the IC50 was 4.77 µM.
The result for `CCCCc1ccc(C2C(C#N)=C(N)SC(N)=C2C#N)s1` reads 13.8 µM.
